Data set [1] is described as follows: Cysteine reactivity in pH 10 CAPS buffer assessed as peak area for cysteine-compound adduct formation at 10 uM after 24 hrs in presence of 100 molar excess cysteine by LC-MS analysis relative to 2-chloro-N-(4-((3-chloro-4-fluorophenyl)amino)-7-ethoxyquinazolin-6-yl)acetamide. An outline of the steps:
(§1)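 Compound at 10 µM added to freshly prepared 1 mM cysteine (1:100) in 50 mM CAPS pH 10, ionic strength 0.15 M with KCl; 37 °C; Cys-conjugate measured after 24 h by LC-MS in MRM mode. Half-life from LC-MS; conjugate peak area scaled to the 2-chloroacetamide conjugate set at 10,000.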

The subject of data set [2] is Epidermal growth factor receptor (Homo sapiens), P00533 [L858R,T790M]. The following applies: NCI-H1975, at 0.1 µM.
Data set [3] is described as follows: Cysteine reactivity in pH 10 CAPS buffer assessed as half life for cysteine-compound adduct formation at 10 uM after 24 hrs in presence of 100 molar excess cysteine by LC-MS analysis. The method in brief: as §1
The subject of the next data set is NCI-H1975. Put plainly: cells. It counts as functional, cell-based. The following applies: Homo sapiens, NCI-H1975, 72 h.
Data set [4] concerns the target T1, Epidermal growth factor receptor (Homo sapiens, UniProt P00533). The following applies: A549, at 1 µM.
The target in data set [5] is T1, Epidermal growth factor receptor. Put plainly: Inhibition of wild type EGFR autophosphorylation in human A549 cells by Western blot analysis. It counts as cell-based. A general note: A western blot detects proteins with antibodies after separation by electrophoresis.
Data set [6] shares this target. The settings on record: A549, at 1 µM. The source holds these as a separate data set.
Data set [7] relates to Epidermal growth factor receptor (Homo sapiens), P00533 [L858R,T790M]. The following applies: NCI-H1975, at 1 µM.
Chain of Epidermal growth factor receptor (Homo sapiens), P00533 [L858R,T790M] (P00533 whole entry T790M/L858R, looked up): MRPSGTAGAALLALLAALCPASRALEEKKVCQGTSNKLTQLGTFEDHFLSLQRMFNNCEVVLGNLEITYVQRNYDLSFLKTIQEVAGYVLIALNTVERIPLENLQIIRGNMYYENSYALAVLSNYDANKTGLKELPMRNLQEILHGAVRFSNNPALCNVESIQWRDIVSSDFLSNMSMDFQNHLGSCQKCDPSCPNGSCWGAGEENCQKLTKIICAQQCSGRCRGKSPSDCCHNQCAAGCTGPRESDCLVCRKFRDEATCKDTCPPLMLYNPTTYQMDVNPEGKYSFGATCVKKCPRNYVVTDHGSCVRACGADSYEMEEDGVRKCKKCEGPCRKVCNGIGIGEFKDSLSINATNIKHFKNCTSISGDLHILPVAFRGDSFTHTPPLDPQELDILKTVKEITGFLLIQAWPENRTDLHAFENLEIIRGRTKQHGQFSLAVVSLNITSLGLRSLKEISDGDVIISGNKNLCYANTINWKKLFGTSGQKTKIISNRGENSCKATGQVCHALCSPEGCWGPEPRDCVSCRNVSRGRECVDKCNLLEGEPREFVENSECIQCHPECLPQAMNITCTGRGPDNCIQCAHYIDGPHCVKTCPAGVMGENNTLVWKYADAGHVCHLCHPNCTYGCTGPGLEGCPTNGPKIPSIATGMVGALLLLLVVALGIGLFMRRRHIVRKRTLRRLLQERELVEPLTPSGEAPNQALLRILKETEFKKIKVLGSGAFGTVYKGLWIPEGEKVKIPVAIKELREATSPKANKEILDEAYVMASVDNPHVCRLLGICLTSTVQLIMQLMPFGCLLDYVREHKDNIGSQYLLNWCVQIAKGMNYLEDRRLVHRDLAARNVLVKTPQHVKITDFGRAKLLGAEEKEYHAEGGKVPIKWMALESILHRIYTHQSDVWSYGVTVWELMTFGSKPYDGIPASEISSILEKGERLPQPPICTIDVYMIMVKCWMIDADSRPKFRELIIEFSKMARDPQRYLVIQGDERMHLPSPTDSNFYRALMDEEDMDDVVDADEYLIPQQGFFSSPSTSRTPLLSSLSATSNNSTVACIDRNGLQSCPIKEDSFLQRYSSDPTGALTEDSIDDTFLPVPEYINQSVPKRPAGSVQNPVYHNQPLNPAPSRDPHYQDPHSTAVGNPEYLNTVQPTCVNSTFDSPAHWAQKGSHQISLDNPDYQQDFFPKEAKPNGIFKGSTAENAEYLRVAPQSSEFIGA
For data set [8], the target named is T1, Epidermal growth factor receptor.
Data set [9] is described as follows: Drug uptake in human A549 cells at 1 uM after 1 hr by LC-MS analysis. It is filed as ADME, cell-based. The settings on record: a549, 1 h. The method in brief: (§2)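 A549 cells plated at 1,000,000 per 25 cm2 dish, dosed after 24 h at 1 µM final (0.1% DMSO), 1 h at 37 °C. Harvested at once or 8 h after three washes with fresh medium. Ethanol extraction, LC-MS quantitation as pmol/mg protein (Bradford), converted to µM using 4 µL cell volume per mg protein. Mean ± SD, three experiments.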

In a further data set the test system is A549. Nature of the data set: Ratio of drug uptake in human A549 cells at 1 uM measured after 1 hr to drug uptake in human A549 cells at 1 uM incubated for 1 hr followed by compound washout and measured after 8 hrs. It counts as ADME, cell-based. The following applies: a549, 1 µM. An outline of the steps: as §2
A short description of data set [10]: Drug uptake in human A549 cells at 1 uM incubated for 1 hr followed by compound washout and measured after 8 hrs by LC-MS analysis. The following applies: a549, 1 h. It is filed as ADME, cell-based. An outline of the steps:
as §2

Structures are written as SMILES. Bounds are passed on as bounds.

As usually defined, the inhibition is how much of the control response was suppressed. Higher therefore signals strong suppression. What is called IC50 is the concentration needed to halve the response being measured. A lower IC50 goes with greater potency.

T1 sequence (P00533 whole entry): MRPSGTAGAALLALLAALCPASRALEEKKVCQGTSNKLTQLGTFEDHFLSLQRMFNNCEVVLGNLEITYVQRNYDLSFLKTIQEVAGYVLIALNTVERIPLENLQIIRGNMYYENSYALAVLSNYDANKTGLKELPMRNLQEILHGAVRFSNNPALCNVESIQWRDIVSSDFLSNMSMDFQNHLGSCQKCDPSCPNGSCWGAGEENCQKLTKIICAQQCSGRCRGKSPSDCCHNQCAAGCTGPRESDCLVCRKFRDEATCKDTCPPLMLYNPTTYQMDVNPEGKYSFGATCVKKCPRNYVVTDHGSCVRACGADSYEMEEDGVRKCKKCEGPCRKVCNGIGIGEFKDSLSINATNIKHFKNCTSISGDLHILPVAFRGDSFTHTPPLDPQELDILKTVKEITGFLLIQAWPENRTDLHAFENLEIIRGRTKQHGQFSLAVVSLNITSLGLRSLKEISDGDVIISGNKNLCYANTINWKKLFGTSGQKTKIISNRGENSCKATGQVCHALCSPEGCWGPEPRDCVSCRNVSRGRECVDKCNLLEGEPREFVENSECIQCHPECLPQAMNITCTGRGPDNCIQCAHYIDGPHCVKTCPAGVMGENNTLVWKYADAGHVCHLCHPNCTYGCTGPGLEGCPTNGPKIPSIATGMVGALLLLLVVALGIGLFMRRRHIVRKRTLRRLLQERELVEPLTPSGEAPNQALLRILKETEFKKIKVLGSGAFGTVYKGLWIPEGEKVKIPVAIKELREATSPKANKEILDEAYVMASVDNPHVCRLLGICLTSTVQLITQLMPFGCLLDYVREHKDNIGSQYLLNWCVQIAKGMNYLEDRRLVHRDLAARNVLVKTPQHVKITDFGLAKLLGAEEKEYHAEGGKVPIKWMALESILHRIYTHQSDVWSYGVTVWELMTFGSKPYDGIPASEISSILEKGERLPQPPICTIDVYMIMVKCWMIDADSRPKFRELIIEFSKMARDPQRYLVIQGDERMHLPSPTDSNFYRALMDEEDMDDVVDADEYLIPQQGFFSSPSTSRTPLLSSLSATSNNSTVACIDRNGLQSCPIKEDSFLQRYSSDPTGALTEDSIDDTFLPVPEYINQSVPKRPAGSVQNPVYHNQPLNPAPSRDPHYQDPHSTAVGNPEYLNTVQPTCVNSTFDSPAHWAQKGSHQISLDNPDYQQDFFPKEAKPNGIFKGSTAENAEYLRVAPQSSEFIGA

Consider `CCOc1cc2ncnc(Nc3ccc(F)c(Cl)c3)c2cc1NC(=O)COC(=O)c1c(C)cccc1C`, for which the Activity in [1] stood at 5 a.u. Besides, the inhibition amounted to 20% in [2], 97% in [4], 97% in [6] and 16% in data set [7]. Moreover, in data set [3], the T1/2 is over 24 h. Besides, the concentration for half-maximal inhibition (IC50) in the data set with NCI-H1975 is 6100 nM; in [5], 44 nM.
Regarding `CCOc1cc2ncnc(Nc3ccc(F)c(Cl)c3)c2cc1NC(=O)CO`, the IC50 is 0.34 nM in data set [8], over 10000 nM in the data set on NCI-H1975 and 27 nM in [5]. Further, the Drug uptake in [9] amounted to 132 µM; in data set [10], 1.1 µM. In addition, the inhibition in data set [2] is 0%; in [4], 77%; in data set [6], 90%; in [7], 0%. Also, the T1/2 in data set [3] is over 24 h. Besides, the Ratio with A549 is listed as 120.
Turning to `COc1cc2ncnc(Nc3ccc(F)c(Cl)c3)c2cc1OCCCN1CCOCC1` [GEFITINIB], the results for the Drug uptake in data set [9] and in data set [10] were 271 µM and 2.4 µM, respectively.
`CCOc1cc2ncnc(Nc3ccc(F)c(Cl)c3)c2cc1NC(=O)COC(=O)c1ccccc1`: the Activity in [1] came to 11 a.u. Moreover, the inhibition amounted to 0.5% in data set [2], 89% in data set [4], 88% in [6] and 43% in data set [7]. Also, in [3], the T1/2 is over 24 h. In addition, the half-maximal inhibitory concentration (IC50) with NCI-H1975 amounted to 8300 nM; in data set [5], 25 nM.
As to `CCOc1cc2ncnc(Nc3ccc(F)c(Cl)c3)c2cc1NC(=O)COC(C)=O`, the IC50 in [8] amounted to 0.52 nM; in the data set on NCI-H1975, 3400 nM; in data set [5], 34 nM. In addition, the results for the Drug uptake in [9] and in [10] were 5.8 µM and under 0.05 µM, respectively. In addition, the Activity in [1] was found to be 0.64 a.u. In addition, the inhibition in [2] was 27%; in [4], 75%; in data set [6], 97%; in [7], 68%. Further, in data set [3], the T1/2 came to 23.3 h.
In the data set on NCI-H1975, `C=CC(=O)Nc1cc(Nc2nccc(-c3cn(C)c4ccccc34)n2)c(OC)cc1N(C)CCN(C)C` [OSIMERTINIB] registered a half-inhibitory concentration (IC50) of […].

Values taken from ChEMBL document CHEMBL4382245, “Balancing reactivity and antitumor activity: heteroarylthioacetamide derivatives as potent and time-dependent inhibitors of EGFR” (Eur J Med Chem, 2019).
